Activity calls are given as the source filed them. The rule behind the calls is not given here.
Experiments:
[1] = Metal chelating activity assessed as Fe2+-compound complex formation incubated for 15 mins by Ferrozine based assay
Summary of the method: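 FeSO₄ (25 µM) in water incubated with or without test compound (100 µM, DMSO) for 15 min at room temperature, 300 µL final. Ferrozine then added (1 mM final), shaken 15 min at room temperature. Absorbance of the ferrozine–Fe(II) magenta complex read at 562 nm; chelation seen as reduced complex formation.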

[2] = molecular target: T1, Fatty-acid amide hydrolase 1 (Homo sapiens, UniProt O00519); assay: Inhibition of recombinant human FAAH using AMC-AA as substrate preincubated for 10 mins followed by substrate addition measured after 2 hrs by fluorometric assay
T1 sequence (O00519 whole entry): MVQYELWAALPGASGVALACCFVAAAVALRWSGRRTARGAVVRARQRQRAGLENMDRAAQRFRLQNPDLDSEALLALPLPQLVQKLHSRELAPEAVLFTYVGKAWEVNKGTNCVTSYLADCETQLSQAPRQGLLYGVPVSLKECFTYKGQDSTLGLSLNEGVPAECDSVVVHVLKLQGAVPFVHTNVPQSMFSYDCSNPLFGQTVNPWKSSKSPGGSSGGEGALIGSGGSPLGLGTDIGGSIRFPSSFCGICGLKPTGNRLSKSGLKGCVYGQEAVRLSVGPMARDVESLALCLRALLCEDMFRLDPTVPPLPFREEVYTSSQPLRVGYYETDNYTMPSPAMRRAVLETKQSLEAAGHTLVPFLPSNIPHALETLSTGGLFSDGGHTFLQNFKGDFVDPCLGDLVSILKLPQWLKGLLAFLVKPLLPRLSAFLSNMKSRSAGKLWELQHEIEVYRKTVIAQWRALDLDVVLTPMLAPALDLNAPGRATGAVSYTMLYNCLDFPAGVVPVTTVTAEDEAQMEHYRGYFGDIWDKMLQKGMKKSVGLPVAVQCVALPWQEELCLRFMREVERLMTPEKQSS
Summary of the method: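 Human recombinant FAAH preincubated with inhibitor at various concentrations in Tris-HCl 125 mM, Na₂EDTA 1 mM, pH 9.0, 10 min at room temperature with shaking. AMC-AA substrate then added (1 µM final); fluorescence read every 30 s for 2 h at 37 °C (ex 340/em 450 nm). Percent inhibition from no-inhibitor controls and no-enzyme blanks; IC50 from at least three independent runs in triplicate.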

Cannabinoid receptor 2 [3] = molecular target: T2, Cannabinoid receptor 2 (Homo sapiens, UniProt P34972); assay: Displacement of [3H]CP55940 from recombinant human CB2 receptor expressed in HEK293 cell membrane incubated for 90 mins by beta scintillation counter method; assay type: cell membranes
T2 sequence (P34972 whole entry): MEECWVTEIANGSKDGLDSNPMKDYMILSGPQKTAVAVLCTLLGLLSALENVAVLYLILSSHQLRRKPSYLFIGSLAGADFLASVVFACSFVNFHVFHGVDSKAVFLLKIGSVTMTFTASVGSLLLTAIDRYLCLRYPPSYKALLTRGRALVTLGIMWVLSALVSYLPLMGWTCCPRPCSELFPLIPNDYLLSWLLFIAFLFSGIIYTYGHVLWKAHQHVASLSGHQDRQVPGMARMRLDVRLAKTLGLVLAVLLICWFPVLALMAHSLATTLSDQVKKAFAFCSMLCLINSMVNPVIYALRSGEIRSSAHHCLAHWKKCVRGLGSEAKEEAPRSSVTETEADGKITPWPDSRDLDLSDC
Summary of the method: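 HEK293 membranes stably expressing human CB2 (50 µg protein/well) competed with 0.2 nM [3H]-CP55,940 (final) against test compound at 10⁻¹²–10⁻⁵ M in Tris-HCl 50 mM, EGTA 2.5 mM, MgCl₂ 5 mM, 0.1% fatty-acid-free BSA, pH 7.4; 90 min at 30 °C. Nonspecific binding defined with 10 µM GW405833.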

Cannabinoid receptor 2 [4] = molecular target: T2, Cannabinoid receptor 2; assay: Agonist activity at human CB2 receptor overexpressed in CHO-K1 cells assessed as cAMP level incubated for 30 mins by luminescence based assay; assay type: functional, cell-based
Summary of the method: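 CHO-K1 cells overexpressing human CB2R were plated at 30 000 cells/well and held overnight at 37 °C, 5% CO2. Test samples were added as dose–response solutions with NKH-477 to stimulate adenylate cyclase, then incubated 30 min at 37 °C. cAMP was detected by luminescence after cell lysis. Values were normalized to NKH-477 alone as 100% response. Three independent experiments were run in triplicate.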

Cannabinoid receptor 1 = Cannabinoid receptor 1 (Homo sapiens, UniProt P21554); assay: […] human CB1 receptor in CHO cells incubated for 15 mins by plate reader analysis relative to control; assay type: cell-based
Sequence of Cannabinoid receptor 1 (P21554 whole entry): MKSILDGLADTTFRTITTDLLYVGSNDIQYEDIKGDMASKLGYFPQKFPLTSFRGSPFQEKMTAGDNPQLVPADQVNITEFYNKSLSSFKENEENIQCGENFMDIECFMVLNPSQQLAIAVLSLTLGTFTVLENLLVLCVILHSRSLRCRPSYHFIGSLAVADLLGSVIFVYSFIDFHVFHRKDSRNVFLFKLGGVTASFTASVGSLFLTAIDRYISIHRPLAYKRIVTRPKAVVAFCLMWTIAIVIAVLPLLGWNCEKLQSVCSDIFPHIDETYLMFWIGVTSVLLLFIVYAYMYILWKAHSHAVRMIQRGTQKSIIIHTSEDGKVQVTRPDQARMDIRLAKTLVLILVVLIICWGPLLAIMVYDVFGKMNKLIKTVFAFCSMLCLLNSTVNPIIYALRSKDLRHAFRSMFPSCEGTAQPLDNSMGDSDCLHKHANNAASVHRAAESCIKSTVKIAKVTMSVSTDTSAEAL
Summary of the method: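 CHO-CB1 C3 cells (human CB1) were seeded at 8000 cells/well in medium with dialyzed FBS and preincubated 15 min at 37 °C. Compounds or the CP55940 control were added for 15 min at 37 °C, then forskolin 10 µM for 5 min. cAMP was read by HTRF after 1 h at room temperature (λex 320 nm, λem 620-665 nm).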

[5] = molecular target: Cannabinoid receptor 2 (Mus musculus) (UniProt P47936); assay: Agonist activity at mouse CB2 receptor transfected in CHO-K1 cells assessed as beta2-arrestin recruitment incubated for 90 mins by luminescence based assay relative to control; assay type: functional, cell-based; settings: filed as agonist
Sequence of Cannabinoid receptor 2 (Mus musculus) (P47936 whole entry): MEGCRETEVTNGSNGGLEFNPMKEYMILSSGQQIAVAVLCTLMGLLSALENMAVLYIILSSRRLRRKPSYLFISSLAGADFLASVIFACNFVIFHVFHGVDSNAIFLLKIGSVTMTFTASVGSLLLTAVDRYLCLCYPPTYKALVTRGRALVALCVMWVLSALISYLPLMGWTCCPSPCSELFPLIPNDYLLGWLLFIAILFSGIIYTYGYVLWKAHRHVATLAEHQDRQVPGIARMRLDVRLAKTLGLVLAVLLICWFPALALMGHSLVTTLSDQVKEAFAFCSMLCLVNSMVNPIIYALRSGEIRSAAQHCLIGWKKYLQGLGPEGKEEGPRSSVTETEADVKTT
Summary of the method: (§1)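 PathHunter eXpress kit using mouse CB2 receptor in CHO-K1 cells. Cells were seeded 48 h before the assay in kit medium. Compounds in cell plating reagent were incubated 90 min at 37 °C, 5% CO2. Working detection solution was then added for 60 min at room temperature to read β-arrestin recruitment.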

Cannabinoid receptor 2 [6] = molecular target: Cannabinoid receptor 2 (Mus musculus, UniProt P47936); assay: Agonist activity at mouse CB2 receptor transfected in CHO-K1 cells assessed as beta2-arrestin recruitment incubated for 90 mins by luminescence based assay; assay type: functional, cell-based; summary of the method: as §1
Sequence of Cannabinoid receptor 2 (Mus musculus, UniProt P47936) (P47936 whole entry): as above

THP-1 [7] = assay: Antiinflammatory activity in human THP-1 macrophages assessed as increase in IL-10 level incubated for 24 hrs by ELISA based qRT-PCR analysis; assay type: functional, cell-based
Summary of the method: (§2)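 THP-1 cells were seeded at 1 x 10⁵ cells/ml for 48 h. For macrophages, cells were differentiated with 0.01 µM PMA for 48 h; monocytes received no PMA. Cells were then given 24 h with or without 10 µg/ml LPS, plus ligands alone or with the CB2R inverse agonist JTE907 (10 µM). Cytokines were measured in 5 µL supernatant (from 1 x 10⁴ cells) by ProQuantum immunoassay, read as pg/ml from kit titration curves; n=3.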

THP-1 [8] = assay: Antiinflammatory activity in human THP-1 macrophages assessed as decrease in IL-6 level incubated for 24 hrs by ELISA based qRT-PCR analysis; assay type: functional, cell-based; summary of the method: as §2
THP-1 [9] = assay: Antiinflammatory activity in LPS-activated human THP-1 monocytes assessed as decrease in IL-6 level incubated for 24 hrs by ELISA based qRT-PCR analysis; assay type: functional, cell-based; summary of the method: as §2

| Compound | Activity [1] | IC50 [2] [µM] | Ki (Cannabinoid receptor 2 [3]) [nM] | other results |
| --- | --- | --- | --- | --- |
| COc1ccc(C(=O)NC23CC4CC(CC(C4)C2)C3)cc1OC | Active | > 50 | 3000 |  |
| COc1cccc(C(=O)NC23CC4CC(CC(C4)C2)C3)c1O | Active | > 50 | 153 |  |
| O=C(NC12CC3CC(CC(C3)C1)C2)c1cccc(OCc2ccccc2)c1 | Active | 24.1 | 313 |  |
| COc1cc(Br)cc(C(=O)NC23CC4CC(CC(C4)C2)C3)c1OC | Active | 44.6 | 139 |  |
| CCCC(C)(C)c1ccc2c(c1)OC(C)(C)[C@@H]1CC=C(C)C[C@@H]21 |  |  |  | EC50 (Cannabinoid receptor 2 [4]): 169 nM |
| COc1ccccc1C(=O)NC12CC3CC(CC(C3)C1)C2 | Active | 48.5 | 387 |  |
| O=C(NC12CC3CC(CC(C3)C1)C2)c1ccc(O)cc1 | Active | > 50 | 1060 |  |
| CCCCCCC(C)(C)c1ccc([C@H]2C[C@@H](O)CC[C@@H]2CCCO)c(O)c1 |  |  |  | Emax (Cannabinoid receptor 1): 100%; Emax [5]: 100%; EC50 (Cannabinoid receptor 2 [6]): 0.4 nM |
| COc1cccc(C(=O)NC23CC4CC(CC(C4)C2)C3)c1 | Active | 32.3 | 510 |  |
| COc1ccc(C(=O)NC23CC4CC(CC(C4)C2)C3)cc1 | Active | > 50 | 2450 |  |
| O=C(NC12CC3CC(CC(C3)C1)C2)c1ccccc1 | Active | 23.4 |  |  |
| O=C(NC12CC3CC(CC(C3)C1)C2)c1ccc(OCc2ccccc2)cc1 | Active | 19.5 | 3850 |  |
| COc1cc(Br)cc(C(=O)NC23CC4CC(CC(C4)C2)C3)c1OCc1ccccc1 | Active | 8.8 | 3200 |  |
| O=C(NC1CCCCC1)c1cn(CCN2CCOCC2)c2cc(Cl)ccc2c1=O |  |  |  | Activity (THP-1 [7]): inactive; Activity (THP-1 [8]): inactive; Activity (THP-1 [9]): inactive |
| O=C(NC12CC3CC(CC(C3)C1)C2)c1ccccc1O | Active | > 50 |  |  |
| O=C(NC12CC3CC(CC(C3)C1)C2)c1cccc(O)c1 | Active | 25.6 |  |  |
| COc1cc(Br)cc(C(=O)NC23CC4CC(CC(C4)C2)C3)c1O | Active | 38.4 |  |  |
| COc1cccc(C(=O)NC23CC4CC(CC(C4)C2)C3)c1OC | Active | > 50 | 87.6 |  |

Source: ChEMBL document CHEMBL5316280, “Development of N-(1-Adamantyl)benzamides as Novel Anti-Inflammatory Multitarget Agents Acting as Dual Modulators of the Cannabinoid CB2 Receptor and Fatty Acid Amide Hydrolase” (J Med Chem, 2023)
